In the library only some 2.7% were active in any assay of this set; here they are far more common.
RBBP9 inhibitor: blocks human serine hydrolase RBBP9; AID 1515; inhibition, % at 7.94 µM; recombinant RBBP9, FP-Rh probe fluorescence polarization; hit rate 0.2% among 220,000; O75884;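 active = inhibition above the campaign mean of all tested compounds plus 3 SD, cut at about 14% in these data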;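 also: plate controls were DMSO wells with RBBP9 for no effect and wells lacking RBBP9 protein for full effect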
Target sequence (O75884 whole entry, looked up): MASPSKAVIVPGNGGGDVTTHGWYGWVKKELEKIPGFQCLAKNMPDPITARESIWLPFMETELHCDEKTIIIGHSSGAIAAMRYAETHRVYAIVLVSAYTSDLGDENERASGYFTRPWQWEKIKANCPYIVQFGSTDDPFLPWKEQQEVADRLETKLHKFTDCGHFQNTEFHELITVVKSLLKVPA
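Assay system: recombinant human RBBP9; Reagent: Serine-hydrolase probe FP-Rh, 375 nM pre-mixing; Doses: 7.94 µM single dose, 0.794% DMSO; Incubation: 30 min then 45 min, 25 °C; Detection: fluorescence polarization (mP), excitation 525 nm, emission 598 nm; Evaluation: percent inhibition from mP, scaled between DMSO and no-protein wells.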
p97 inhibitor: inhibitors of human p97 ATPase | recombinant p97 ATPase, Kinase-Glo ATP luminescence, 3 h | AID 1481 | inhibition, % at 8 µM | P55072 | hit rate 0.42% among 220,000; in the data active = inhibition above about 15%;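 also: 0% = DMSO vehicle and 100% = wells lacking enzyme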
zVAD death inh: L929 zVAD cell death inhibition; L929 zVAD necroptosis rescue, ATP luminescence, 24 h; with zVAD 60 µM; viability rescue, % at 10 µM; hit rate 0.38% among 220,000; AID 1377;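 active = activation, scaled between plate controls, above about 75%, limit read from the data; inactive = activation under that limit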;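 also: 0% = zVAD with DMSO and 100% = DMSO alone without zVAD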
TNF death inh: blocks TNF-alpha induced death of Jurkat FADD-/- cells; Jurkat FADD-/- TNF necroptosis rescue, ATP luminescence, 24 h; 0 = TNF only, 100 = no-TNF cells; hit rate 0.068% among 220,000; activation (protection from cell death), % at 10 µM; AID 463075;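 active = activation, meaning protection from cell death, of at least 50% relative to plate controls; inactive = activation below 50%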;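 also: necroptosis triggered by 40 ng/mL TNF-alpha added together with compound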
PfM18AAP inh-1: blocks P. falciparum M18 aspartyl aminopeptidase. recombinant PfM18AAP, H-Glu-NHMec fluorogenic cleavage. inhibition, % at 7.35 µM. hit rate 1.2% among 290,000. AID 1822;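 active = inhibition above the campaign mean inhibition over all tested compounds plus 3 SD, cut at about 28% in these data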;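 also: 0% = plate median of test compound wells and 100% = 2 mM ZnCl2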
Wee1 degr inh: human Wee1 degradation inhibition, primary screen | P30291 | HeLa Luc-Wee1K328M stability, luciferase luminescence; 100% = proteasome inhibitor MG132 effect | reporter increase, % at 5 µM | hit rate 1.2% among 220,000;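 active = activation above the mean of all tested compounds plus 3 SD, set per screening run, cut at about 8.8% in these data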;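 also: cells exposed to compound for 20 h before luminescence read; 0% = DMSO alone and 100% = MG132 at 30 µM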
PfM18AAP inh-2: PfM18AAP inhibition, confirmation. hit rate 28% among 2,400. recombinant PfM18AAP, H-Glu-NHMec fluorogenic cleavage. shares compounds with PfM18AAP inh-1. inhibition, % at 7.35 µM;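 active = mean inhibition over replicate wells above the hit cutoff set for the earlier primary screen, cut at about 29% in these data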;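 also: 0% = median of test compound wells and 100% = 2 mM ZnCl2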
CTSL1 counter: counter-screen for PFM18AAP inhibitors: confirmation of human cathepsin L inhibitors. shares compounds with PfM18AAP inh-1. purified cathepsin L1, Z-Leu-Arg-MCA fluorescence. inhibition, % at 5.96 µM. 2,400 tested, under 10 active. AID 2178;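 active = average inhibition across replicates above the hit cutoff set in the earlier primary screen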;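 also: 0% = median of test compound wells and 100% = Z-Phe-Ala-diazomethylketone 1 µM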
Target sequence (P07711 whole entry, looked up): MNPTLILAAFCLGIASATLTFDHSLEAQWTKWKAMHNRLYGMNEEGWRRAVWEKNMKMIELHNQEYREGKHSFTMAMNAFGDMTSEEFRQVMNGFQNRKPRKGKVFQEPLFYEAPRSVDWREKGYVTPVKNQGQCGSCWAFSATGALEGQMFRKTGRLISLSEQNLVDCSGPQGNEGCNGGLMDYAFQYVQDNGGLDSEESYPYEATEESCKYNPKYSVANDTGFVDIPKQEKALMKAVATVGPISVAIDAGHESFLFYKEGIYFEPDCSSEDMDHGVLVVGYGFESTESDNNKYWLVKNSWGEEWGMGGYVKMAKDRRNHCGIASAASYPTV
The depositor's hits bear a star; nt = not tested or not shown.

SMILES	RBBP9 inhibitor	p97 inhibitor	zVAD death inh	TNF death inh	PfM18AAP inh-1	Wee1 degr inh	PfM18AAP inh-2	CTSL1 counter
C[C@@H]1CC2OC(=O)[C@@]3(C)C(=O)CC[C@@](C)(C23)[C@@]1(O)CCc1ccoc1 (some centres undefined)	nt	nt	nt	nt	-1	nt	nt	nt
COCCCNC(=S)NNC(=S)NCCCOC	-3	-3	1	0	32*	8	-15	-6
COC(=O)COc1ccc(C)cc1-n1nc2ccccc2n1	-11	-3	0	0	38*	-3	-39	-5
CC1c2cc3c(cc2CCN1C(=O)c1cccc(F)c1)OCCCO3 (centres undefined)	nt	nt	nt	nt	-9	nt	nt	nt
CCN(CC)CCNC(=S)NC(=O)c1cn(-c2ccccc2)nc1-c1ccc(OC)cc1	-6	0	0	-2	3	-2	nt	nt
C/C(=N\Nc1nc(Cl)c(Cl)cc1Cl)c1ccc(S(=O)(=O)NCc2ccco2)cc1	-2	0	1	1	49*	2	-54	7
CCOc1ccc2c(c1)-c1c(ssc1=S)C(C)(C)N2C	-2	-4	-1	-4	33*	-2	-25	-2
CC(C)n1cnc2c(=S)nc[nH]c21	3	5	1	1	24	3	-46	5
Cc1cccc(NC(=S)NCCc2ccccc2)n1	1	2	-1	-1	38*	1	10	1
Cc1ccc(CN2CCNC(=O)C2CC(=O)N(C)C2CCCCC2)cc1 (centres undefined)	nt	nt	nt	nt	7	nt	nt	nt
Cc1ccc2c(c1)c1ccc3c(c1n2C)C(=O)C=CC3=O	5	6	20	-30	3	-2	nt	nt
Cc1cc(Cl)c2oc(C(=O)N(C)Cc3ccon3)c(C)c2c1	nt	nt	nt	nt	-2	nt	nt	nt
O=C(Nc1ccccc1)Nc1cc(Cl)cc(Cl)c1	-51	3	1	-1	-5	-3	nt	nt
Cc1ccc(-c2cn3c(=S)[nH]nc3s2)cc1	-2	6	0	0	64*	-3	46*	1
CC(C)(C)c1nnc(NC(=O)c2ccc3c(c2)OCO3)s1	nt	nt	nt	nt	43*	nt	23	-3
O=C(CSc1ncn[nH]1)Nc1ncc(C(F)(F)F)cc1Cl	-8	0	2	0	84*	2	74*	-5
COc1ccc(/C=N/N2C(=O)CSC2=S)cc1	0	1	0	0	49*	-1	-5	2
Cc1ccc(F)cc1NC(=O)CCC(=O)c1cccs1	-10	-3	0	1	-15	0	nt	nt
C/C(=N\Nc1ccc(Cl)c(C(=O)O)c1)c1cccc([N+](=O)[O-])c1	2	2	-1	0	36*	2	-1	5
O=C1N/C(=N/S(=O)(=O)Cc2ccccc2)S/C1=C/c1ccc2c(c1)OCO2	-6	0	2	1	2	-1	nt	nt
O=C(Nc1ccc(F)c(Cl)c1)Nc1cnccn1	1	8	3	1	2	0	nt	nt
O=C(NC(Cc1ccccc1)C(=O)O)/C(=C/c1ccc([N+](=O)[O-])cc1)NC(=O)c1ccco1 (centres undefined)	nt	nt	nt	nt	10	nt	nt	nt
Cc1cc(C(=O)N/N=C/c2ccc(-c3cccc(Cl)c3Cl)o2)n[nH]1	-2	1	9	13	-4	0	nt	nt
CCOc1ccc(NC(=O)CCC(=O)NNC(=O)c2ccc(Br)o2)cc1	nt	nt	nt	nt	-11	nt	nt	nt
C=CCNC(=S)NNc1nc(N2CCCC2)nc(N2CCCC2)n1	nt	nt	nt	nt	54*	nt	20	0
SMILES	RBBP9 inhibitor	p97 inhibitor	zVAD death inh	TNF death inh	PfM18AAP inh-1	Wee1 degr inh	PfM18AAP inh-2	CTSL1 counter
CC(CC(=O)O)Nc1ccccc1O (centres undefined)	3	3	2	2	38*	1	8	-1
O=C(CSc1ncn[nH]1)Nc1ccccc1C(=O)O	-9	1	0	-3	44*	-2	15	0
Cc1ccc(NC(=S)N2CCN(S(C)(=O)=O)CC2)cc1Cl	nt	nt	nt	nt	-4	nt	nt	nt
Cc1ccc(NC(=S)NNc2ccc([N+](=O)[O-])cc2S(=O)(=O)Nc2ccccc2C(=O)O)cc1C	0	-2	0	0	59*	-1	-7	-5
COc1ccc(-n2cc(-c3ccccc3)[nH]c2=S)cc1	-8	-2	0	2	44*	3	33*	2
COc1cc(/C=N/Nc2ccc(Cl)nn2)cc(OC)c1O	nt	nt	nt	nt	39*	nt	28	3
Cc1c(NC(=O)CN2CCN(c3ccc(O)cc3)CC2)c(=O)n(-c2ccccc2)n1C	-2	-2	0	-1	39*	3	-24	3
COc1ccc(-n2ncc3c2CC(C)(C)CC3NC(=O)c2cn[nH]c2)cc1 (centres undefined)	nt	nt	nt	nt	1	nt	nt	nt
NS(=O)(=O)c1ccc(Nc2nc(-c3ccc(F)cc3)cs2)cc1	-7	8	1	-1	6	-1	nt	nt
COc1ccc(NC(=O)NC2(C(=O)N3CCN(C)CC3)CCCCC2)cc1	nt	nt	nt	nt	-4	nt	nt	nt
COc1ccc(-n2c(SCC(=O)C(C)(C)C)nc3c(sc(=S)n3-c3ccccc3)c2=O)c(OC)c1	nt	nt	nt	nt	37*	nt	14	4
N#Cc1ccc(C(=O)Nn2cnnc2)cc1	nt	nt	nt	nt	45*	nt	27	-3
CCN1/C(=C2\C(=O)N(C)C(=S)N2C)C=Cc2cc(C)ccc21	-8	-2	0	-7	34*	-2	-13	5
CCOC(=O)/C(C)=N/Nc1nc(-c2ccc(NC(C)=O)cc2)cs1	-7	6	3	-9	16	1	nt	nt
CCc1ccc(N2C(=O)C(Cl)=C(N3CCOCC3)C2=O)cc1	-1	2	0	0	18	1	nt	nt
COc1ccccc1/C=C/C(=O)OC(C)CN1CCOCC1 (centres undefined)	-3	1	0	-3	51*	-1	-39	4
CCc1ccc(NC(=O)CSc2nc3ccccc3nc2N2CCCC2)cc1	nt	nt	nt	nt	2	nt	nt	nt
Cc1cc(C(=O)CSc2nc(N)cc(N)n2)c(C)n1-c1cccc(F)c1	-7	1	0	0	34*	1	-37	-4
Cc1ccc(-n2nc3ccc(N)cc3n2)cc1Cl	nt	nt	nt	nt	32*	nt	-42	-1
Fc1ccc(/C=N/n2cnn(Cc3ccccc3Cl)c2=S)cc1	7	5	0	0	41*	-1	-32	2
O=C(N/N=C/c1cn(-c2ccccc2)nc1-c1cccs1)c1ccncc1	-42	-3	1	1	-3	-3	nt	nt
OC1COC(OCC2OC(OCc3ccccc3)C(O)C(O)C2O)C(O)C1O (centres undefined)	0	1	0	0	35*	2	-3	-9
COc1ccc(N(Cc2cc3cc(OC)ccc3[nH]c2=O)C(=O)C2CCCO2)cc1 (centres undefined)	1	4	1	1	3	0	nt	nt
CCN1C(=O)/C(=C\N(C(C)=O)c2ccccc2)OC1=S	0	-6	0	-4	9	2	nt	nt
COc1ccc(C(=O)NC(=S)Nc2ccc3[nH]c(=O)[nH]c3c2)cc1	nt	nt	nt	nt	7	nt	nt	nt

Assay outcomes: PubChem BioAssay, several laboratories
